Sampled rows, rich in hits. Any-hit rate of the full collection: about 2.1%.
LMP1 NFkB inh – Epstein-Barr LMP1 NF-kappaB reporter inhibition; LMP1-induced NF-kappaB luciferase reporter cells, luminescence; inhibition, % at 12.5 µM; actives 0.69% (n = 350,000); in the data active = inhibition above about 41%;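 also: 0% = neutral control wells and 100% = reference inhibitor control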
EWS-Fli block – blocks EWS/Fli oncoprotein-driven transcription | A673 NR0B1-luciferase reporter, viability-normalised | inhibition, % at 12.6 µM | actives 0.67% (n = 350,000);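 active = mean inhibition of at least 50% after viability correction, with every replicate also passing that limit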;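 also: firefly luciferase signal divided by Alamar Blue viability fluorescence both relative to DMSO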
aSyn UTR inh – 5' untranslated region of α-synuclein, MLPCN primary screen; alpha-synuclein 5'UTR reporter, inhibitor activity; inhibition, % (tested at 7.5 µM); actives 0.82% (n = 300,000); AID 1813; in the data active = inhibition above about 60%;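 also: H4 neuroglioblastoma cells stably carrying SNCA 5'UTR luciferase fusion; 0% = DMSO wells and 100% = positive control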
PAX8 inh HTS – lowers PAX8-driven luciferase in RMG-I cells | RMG-I TPO-luciferase reporter, SteadyGlo, 24 h | actives 1.2% (n = 360,000) | inhibition, % at 12.6 µM;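 active = mean replicate inhibition at least 60% with every replicate also reaching 60%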;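 also: luciferase light reporting Pax8 driven TPO promoter activity; plate controls were median of neutral control wells for no effect and mitoxantrone controls for full effect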
Shn3 inh set2 – inhibitors of Schnurri-3 3'UTR reporter in osteoblasts; Clone20 osteoblast Shn3 3'UTR firefly luciferase, 24 h; inhibition, % at 12.5 µM; actives 0.52% (n = 360,000);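 active = mean inhibition of at least 75% with every replicate also reaching 75%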;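 also: 0% = median of neutral control wells and 100% = pilot-screen positive control compound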
FN deposit inh – fibronectin deposition inhibition; AH1F fibroblasts, Alexa488-fibronectin deposition fluorescence, overnight; inhibition, % at 12.6 µM; actives 0.086% (n = 350,000); AID 743247;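 active = mean inhibition across replicates of 30% or more, regardless of how many single replicates reach that level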;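 also: positive control wells lacked labelled fibronectin entirely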
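Assay system: AH1F fibroblasts assembling fluorescent fibronectin matrix; Amount: 10000 AH1F cells per well; Buffer or medium: DMEM, 2% serum; Probe or stimulus: Alexa488-fibronectin, 24 nM final in well; Doses: single compound dose, delivered by pin transfer; Incubation: 1 h adhesion, overnight exposure; Measured by: fluorescence 485/525 nm; Read-out: fibronectin deposition inhibition.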
The depositor's hits bear a star; nt = no result given; ! = a repeat was not active.

SMILES | LMP1 NFkB inh | EWS-Fli block | aSyn UTR inh | PAX8 inh HTS | Shn3 inh set2 | FN deposit inh
CO[C@@H]1CN(C)C(=O)c2ccc(NS(=O)(=O)c3ccc(C)cc3)cc2OC[C@@H](C)N(C(=O)NC(C)C)C[C@@H]1C | nt | -3 | nt | nt | nt | -17
C[C@@H]1CCCCO[C@H](CN(C)Cc2ccc(C(F)(F)F)cc2)[C@@H](C)CN([C@@H](C)CO)C(=O)c2cc(NS(=O)(=O)c3ccc(F)cc3)ccc2O1 | nt | 31 | nt | 103* | nt | -12
COc1ccccc1C#Cc1ccc([C@H]2[C@@H](CO)N(C(=O)C3CCCCC3)[C@H]2C#N)cc1 | nt | 18 | nt | 90* | nt | -1
COc1ccc2c3c([nH]c2c1)[C@H](CO)N(C(=O)C1CC1)CC31CCN(Cc2cccc(F)c2)CC1 | nt | 36 | nt | 69* | nt | nt
Cc1cc(NC(=O)CSc2nc3cc(Cl)ccc3o2)no1 | 4 | 3 | -36 | -29 | -10 | 2
O=C1[C@H]2CCCC[C@H]2C(=O)N1CCCCN1CCN(c2nsc3ccccc23)CC1 | 62* | 15 | -26 | 20 | -4 | 3
Nc1nnnn1/N=C/C(Br)=C/c1ccccc1 | 22 | nt | -251 | 93* | 97* | -5
NC(=O)c1ncn([C@@H]2O[C@H](CO)[C@@H](O)[C@H]2O)n1 | 63* | -39 | 20 | -15 | 13 | 0
C[C@H](CO)N1C[C@H](C)[C@H](CN(C)Cc2ccncc2)Oc2ncc(C#CCC3CCCC3)cc2C1=O | nt | 4 | nt | 13 | nt | 15
O=C(C[C@@H]1C[C@@H]2c3cc(NS(=O)(=O)c4ccc(F)cc4)ccc3O[C@@H]2[C@H](CO)O1)NCc1ccncc1 | nt | 9 | nt | nt | nt | -11
Cc1ccc(-c2cc(=O)c3cc(F)ccc3[nH]2)cc1 | -9 | -55 | -41 | -29 | 7 | 4
COc1cc(OC)nc(-n2ncc(Br)c(Br)c2=O)n1 | 65* | 48 | nt | 108* | 97* | 11
O=C(Nc1cccc(-c2csc(Nc3ccc(Cl)cc3)n2)c1)c1cc([N+](=O)[O-])cc(C(F)(F)F)c1 | -19 | 1 | -72 | 79* | 62 | -15
O=Nc1ccc(O)c2ncccc12 | 17 | 72* | -236 | 0 | 86* | 3
CCCc1ccc(-c2ccc(/C=C/C(=O)O)cc2)nc1 | 75* | 56* | 115* | -19 | 29 | 1
O=C(Nc1ccc(Cl)c(Cl)c1)N[C@@H]1CC[C@@H](CCn2cc(C3CC3)nn2)O[C@@H]1CO | nt | 3 | nt | -4 | nt | -7
Cc1cccc(NC(=O)c2onc3c2CCCC3)c1C | -17 | nt | -162 | nt | -37 | nt
CCNc1nc(C)c2cc(Br)c(=O)n(CC)c2n1 | -3 | nt | 76* | 14 | 47 | 2
COc1ccc(-c2nc3ccccc3c(C(=O)Nc3ccc(S(=O)(=O)Nc4cc(C)on4)cc3)c2C)cc1 | 50* | nt | 13 | nt | 7 | nt
O=C/C=C/c1ccc2c(c1)OCO2 | nt | -10 | nt | 4 | nt | nt
CCCN1[C@@H]2c3ccc(-c4ccncc4)c(=O)n3C[C@H]1[C@H](CO)[C@H]2C(=O)N1CCCCC1 | nt | 3 | nt | 10 | nt | nt
CC1Sc2n(c3ccccc3[n+]2C)N=C1c1ccccc1 (stereo unspecified) | -1 | nt | -63 | 68* | 70 | 0
Cc1ccc(S(=O)(=O)Nc2ccc3c(c2)CC(=O)N([C@H](C)CO)C[C@@H](C)[C@@H](CN(C)Cc2ccc(C(F)(F)F)cc2)O3)cc1 | nt | 5 | nt | 6 | nt | nt
COCC(=O)Nc1ccc2c(c1)OC[C@@H](C)N(CCC(F)(F)F)C[C@H](C)[C@H](OC)CN(C)C2=O | nt | -8 | nt | 0 | nt | nt
CCOC(=O)c1cn2nc(N3CCCCC3)ccc2n1 | 59* | -116 | 21 | 41 | 30 | -2
CCc1c(C)c(C#N)c2nc3ccccc3n2c1NC | -3 | 7 | 19 | 8 | 4 | 10
COCCNc1nc(NCC2CCCCC2)c2sc(-c3ccccc3)cc2n1 | nt | 34 | nt | 51 | 24 | -4
COc1ccc(S(=O)(=O)Oc2ccc3ccccc3c2)cc1 | -19 | -35 | -93 | -54 | -15 | 2
